Experimental data reported in ChEMBL document CHEMBL3813640, “Design and synthesis of potent and selective pyridazin-4(1H)-one-based PDE10A inhibitors interacting with Tyr683 in the PDE10A selectivity pocket” (Bioorg Med Chem, 2016).

The molecules below were run against cAMP and cAMP-inhibited cGMP 3',5'-cyclic phosphodiesterase 10A (Homo sapiens, UniProt Q9Y233) (assay: Inhibition of human full length PDE10A2 expressed in African green monkey COS7 cells using [3H]cGMP as substrate preincubated for 30 mins followed by substrate addition measured after 60 mins by scintillation proximity assay).
Format: cell-based, COS-7
Outline: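 Full-length human PDE10A2 from transfected COS-7 cells, held at -70 °C. [³H]cGMP added, 60 min at rt, stopped with yttrium SPA beads containing ZnSO₄. Counted after ≥120 min settling. Inhibition set against DMSO (0%) and 10 µM papaverine (100%) wells. Duplicate or triplicate.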

Chain of cAMP and cAMP-inhibited cGMP 3',5'-cyclic phosphodiesterase 10A (Q9Y233 whole entry): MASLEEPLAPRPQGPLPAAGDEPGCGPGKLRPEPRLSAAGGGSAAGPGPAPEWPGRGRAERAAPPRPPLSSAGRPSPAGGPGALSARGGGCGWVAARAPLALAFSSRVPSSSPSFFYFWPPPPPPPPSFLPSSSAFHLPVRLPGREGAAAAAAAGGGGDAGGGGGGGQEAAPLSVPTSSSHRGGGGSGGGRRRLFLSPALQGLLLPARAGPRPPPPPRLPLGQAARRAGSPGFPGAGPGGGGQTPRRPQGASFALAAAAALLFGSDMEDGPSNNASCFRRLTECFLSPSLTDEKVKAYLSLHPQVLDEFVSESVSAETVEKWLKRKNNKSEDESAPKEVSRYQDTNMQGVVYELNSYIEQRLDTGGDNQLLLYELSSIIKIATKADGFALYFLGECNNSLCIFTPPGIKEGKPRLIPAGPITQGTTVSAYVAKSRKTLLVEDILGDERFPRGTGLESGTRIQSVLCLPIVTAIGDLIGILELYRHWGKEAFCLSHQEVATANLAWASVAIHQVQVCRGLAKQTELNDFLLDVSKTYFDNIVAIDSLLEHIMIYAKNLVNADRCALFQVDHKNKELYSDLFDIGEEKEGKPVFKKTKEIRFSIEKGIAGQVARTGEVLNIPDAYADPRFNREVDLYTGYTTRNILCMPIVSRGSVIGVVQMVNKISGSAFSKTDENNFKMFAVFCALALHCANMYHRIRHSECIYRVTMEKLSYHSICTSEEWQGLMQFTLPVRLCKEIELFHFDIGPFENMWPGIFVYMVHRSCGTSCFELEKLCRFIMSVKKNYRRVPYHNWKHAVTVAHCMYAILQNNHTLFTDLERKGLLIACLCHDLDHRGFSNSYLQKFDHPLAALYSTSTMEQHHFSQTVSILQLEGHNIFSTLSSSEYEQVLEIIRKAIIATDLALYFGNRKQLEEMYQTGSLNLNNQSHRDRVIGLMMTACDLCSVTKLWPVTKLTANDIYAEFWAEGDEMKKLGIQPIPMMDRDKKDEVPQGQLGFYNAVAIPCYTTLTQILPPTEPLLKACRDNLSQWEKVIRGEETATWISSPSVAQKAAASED

SMILES | IC50
COc1cn(CC2CC2)nc(-c2ccnn2-c2ccccc2)c1=O | 170 nM
COc1cn(C)nc(-c2ccnn2-c2ccccc2)c1=O | 1000 nM
Cn1c(COc2cn(CC3CC3)nc(-c3ccnn3-c3ccccc3)c2=O)nc2ccccc21 | 2800 nM
Cn1c(CCOc2cn(CC3CC3)nc(-c3ccnn3-c3ccccc3)c2=O)nc2ccccc21 | 25 nM
COc1cn(-c2ccccc2)nc(-c2ccnn2C)c1=O | 2400 nM
Cn1c(OCCOc2cn(CC3CC3)nc(-c3ccnn3-c3ccccc3)c2=O)nc2ccccc21 | 4.1 nM
Cn1c(CCCOc2cn(CC3CC3)nc(-c3ccnn3-c3ccccc3)c2=O)nc2ccccc21 | 0.81 nM
O=c1c(OCCN2CCn3c2nc2ccccc23)cn(CC2CC2)nc1-c1ccnn1-c1ccccc1 | 0.76 nM
COc1cn(C2CC2)nc(-c2ccnn2-c2ccccc2)c1=O | 130 nM
COc1cn(CC(F)(F)F)nc(-c2ccnn2-c2ccccc2)c1=O | 550 nM
Cn1c(CCCCOc2cn(CC3CC3)nc(-c3ccnn3-c3ccccc3)c2=O)nc2ccccc21 | 760 nM
